# In the library only some 2.3% were active in any assay of this set; here they are far more common.
# NPY1 pot ag: potentiates or activates human NPY-Y1 receptor; activation, % at 3.6 µM; P25929; NPY-Y1 expressing cells, potentiator/agonist activation; 220,000 tested, 0.37% active; AID 1304; in the data active = activation above about 33%, passing the limit was not always enough;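 also: cells stimulated with NPY at EC10 then isoproterenol at EC100; 0% = low agonist plus stimulus and 100% = saturating agonist plus stimulus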
# m-calpain inh: calpain II (pig) inhibition; 220,000 tested, 0.37% active; AID 1236; purified calpain II, fluorogenic peptide substrate, 30 min; inhibition, % at 16 µM;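 active = inhibition above about 50%, limit read from the data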
# NPY-Y2 antag: NPY-Y2 (human) receptor antagonism; NPY-Y2 expressing cells, antagonist mode; inhibition, % at 2.7 µM; 140,000 tested, 0.99% active; P49146; in the data active = inhibition above about 17%;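 also: 0% = vehicle with agonist challenge and 100% = reference antagonist with challenge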
# Target sequence (P49146 whole entry, looked up): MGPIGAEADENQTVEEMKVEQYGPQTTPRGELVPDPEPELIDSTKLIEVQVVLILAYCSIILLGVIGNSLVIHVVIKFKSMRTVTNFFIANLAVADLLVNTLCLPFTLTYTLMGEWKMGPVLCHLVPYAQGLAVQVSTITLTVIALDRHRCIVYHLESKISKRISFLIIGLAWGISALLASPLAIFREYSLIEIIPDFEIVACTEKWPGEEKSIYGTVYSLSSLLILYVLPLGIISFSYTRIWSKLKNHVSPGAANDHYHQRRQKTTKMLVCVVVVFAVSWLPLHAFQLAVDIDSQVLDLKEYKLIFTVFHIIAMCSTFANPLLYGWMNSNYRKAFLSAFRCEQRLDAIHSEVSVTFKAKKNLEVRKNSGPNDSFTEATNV
# Tb hexokinase: blocks Trypanosoma brucei hexokinase 1 activity; recombinant TbHK1, G6PDH-coupled NADH A340; inhibition, % at 10 µM; 220,000 tested, 0.11% active;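 active = inhibition of 50% or more in the single-dose primary screen; inactive = inhibition below 50%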
# NPY Y1 blocker: antagonists of human neuropeptide Y receptor Y1; HEK293-CNG Y1 cells, membrane potential fluorescence; NPY at EC95, then isoproterenol; inhibition, % at 3.6 µM; 200,000 tested, 1% active; AID 1040;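 active = inhibition above the campaign mean inhibition of all tested compounds plus 3 SD, cut at about 20% in these data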;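 also: 0% = DMSO wells given NPY plus isoproterenol and 100% = isoproterenol alone without NPY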
#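 material = HEK293 cells with Y1 receptor plus CNG channel | also added = NPY 25 nM then isoproterenol 1 µM plus Ro 20-1724 25 µM | schedule = dye 3 h, compound 60 min room temperature, stimulation 45 min | measured by = membrane potential fluorescence | benchmarks = high control isoproterenol alone, low control NPY with isoproterenol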
# NPY-Y2 PAM-ag: potentiators or agonists of human neuropeptide Y receptor Y2; P49146; cells expressing NPY-Y2, potentiator/agonist read-out; activation, % at 3.6 µM; 220,000 tested, 0.45% active; in the data active = activation above about 27%;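 also: cells stimulated with NPY near EC25 plus isoproterenol at EC100; 0% = vehicle plus submaximal agonist and 100% = vehicle plus saturating agonist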
# NPY-Y2 confirm: confirmation of human NPY-Y2 receptor potentiators or agonists; shares compounds with NPY-Y2 PAM-ag; cell-based NPY-Y2 potentiator/agonist assay; activation, % at 3.6 µM; 450 tested, 20% active; AID 1539; in the data active = activation above about 33%
# NPY-Y1 potentiator: potentiates or activates NPY-Y1, counter-screen for NPY-Y2 hits; shares compounds with NPY-Y2 PAM-ag; Y1 HEK293-CNG cells, membrane potential fluorescence; activation, % at 3.6 µM; 450 tested, 20% active; AID 1651; in the data active = activation above about 45%;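 also: cells stimulated with submaximal NPY then isoproterenol with phosphodiesterase inhibitor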
# NPY-Y1 ag 2: human NPY-Y1 agonism as NPY-Y2 potentiator counter-screen | activation, % at 3.6 µM | shares compounds with NPY-Y2 PAM-ag | HEK293 Y1-CNGC, membrane potential fluorescence | 450 tested, 37% active;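 active = activation above the mean of DMSO-only control wells plus 3 SD, cut at about 18% in these data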;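 also: cells stimulated with 1 µM isoproterenol plus the PDE inhibitor Ro 20-1724; 0% = isoproterenol with DMSO and no NPY and 100% = 40 nM NPY; Y1 agonists lower the membrane potential dye signal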
# CNGC inh: cyclic nucleotide gated channel inhibition as counter-screen | shares compounds with NPY-Y2 PAM-ag | HEK293-CNG parental, isoproterenol cAMP, membrane potential fluorescence | inhibition, % at 3.6 µM | 450 tested, 32% active | AID 1703;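 active = inhibition above the control-well mean plus 3 SD of those wells, cut at about 22% in these data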;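 also: 0% = DMSO with isoproterenol and 100% = DMSO without isoproterenol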
# NPY-Y2 ag 2: NPY-Y2 agonism, counter-screen for Y2 potentiators. 450 tested, 56% active. activation, % at 3.6 µM. HEK293 Y2/CNGC cells, membrane potential fluorescence, agonist mode. shares compounds with NPY-Y2 PAM-ag;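 active = activation above the mean of solvent-only control wells plus 3 SD, cut at about 10% in these data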;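 also: cells stimulated by isoproterenol with no NPY added so direct agonism is tested; 0% = DMSO with isoproterenol alone and 100% = NPY at EC100 plus isoproterenol; agonism lowers probe fluorescence through less cAMP and CNG channel opening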
# * hit, by the source's call; i = inactive; x = no result shown.
SMILES,NPY1 pot ag,m-calpain inh,NPY-Y2 antag,Tb hexokinase,NPY Y1 blocker,NPY-Y2 PAM-ag,NPY-Y2 confirm,NPY-Y1 potentiator,NPY-Y1 ag 2,CNGC inh,NPY-Y2 ag 2
Cc1ccc(NC(=O)Nc2cccc([N+](=O)[O-])c2)cc1F,31,11,-3,3,-3,32*,21,24,15,18,17*
COc1ccc(-c2csc(NC(=O)CSc3nc(SC)ns3)n2)cc1,-27,8,2,11,2,-3,x,x,x,x,x
O=C(O)CCc1ccc(-c2ccccc2)n1Cc1ccco1,9,-50,5,7,10,-11,x,x,x,x,x
COc1ccccc1C(C)NCC(=O)Nc1c(F)cccc1F (configuration not stated),16,-20,x,-5,-3,-1,x,x,x,x,x
CN(C)S(=O)(=O)Oc1cccc(C(=O)Nc2ccc(Cl)cc2)c1,40,25,2,4,-9,48*,-4,-36,-21,-12,-7
COc1ccccc1N=Nc1nc(-c2ccccc2)c(-c2ccccc2)[nH]1,26,-44,-3,-7,-7,22,x,x,x,x,x
CCOC(=O)c1nc2c(ccc3ccccc32)cc1C,-24,-71,x,0,x,-34,x,x,x,x,x
Cc1[nH]c2ccccc2c1C(Nc1nccs1)c1ccncc1 (configuration not stated),-8,-2,1,-13,6,27*,-5,3,-11,-4,-8
CN(C)C(CN=C1NS(=O)(=O)c2ccccc21)c1ccco1 (configuration not stated),16,-18,x,-1,-5,51*,0,6,-3,-1,-3
CN(Cc1nccn1C)C(=O)c1cc(COc2ccc3ncccc3c2)on1,20,-23,x,10,-1,6,x,x,x,x,x
Cn1c(=O)c([N+](=O)[O-])c(NCc2ccc3c(c2)OCO3)c2ccccc21,3,2,x,-14,x,99*,-15,-29,-24,-9,-10
CCSc1nnc(NC(=O)COc2ccc(Cl)cc2)s1,6,-7,x,-1,3,3,x,x,x,x,x
Cc1cc(C)c(C)c(OC(=O)c2sc(Cl)nc2C)c1,-4,1,4,-7,2,-5,x,x,x,x,x
O=C(CN1C(=O)C2C3c4ccccc4C(c4ccccc43)C2C1=O)Nc1ccccc1C(=O)O (configuration not stated),10,-20,2,1,-5,4,x,x,x,x,x
N#Cc1c(Cl)nsc1NN,22,-1,x,-4,1,31*,17,27,27*,15,30*
CCC(C)(C(=O)NC1CCCC1)N(Cc1cccs1)C(=O)c1ccccn1 (configuration not stated),-18,8,x,-1,16,-5,x,x,x,x,x
O=C(c1ccccc1)N1CCC(c2nc3c(nnn3Cc3ccco3)c(=O)[nH]2)CC1,6,-32,0,6,0,7,x,x,x,x,x
COCCCn1c(O)c(/C=C2\N=C(C#N)C(=Nc3ccc(C)cc3)O2)sc1=S,27,16,x,-20,x,37*,19,9,-2,-4,27*
CC(C)(C)NC(=O)NC(=O)CSc1nnc(COc2ccccc2Cl)o1,-12,-16,3,-1,8,1,x,x,x,x,x
CCOC(=O)c1ccc(-n2c(=S)sc3c(=O)[nH]c(C)nc32)cc1,28,21,4,-24,-8,35*,6,11,11,-7,12*
CCSCc1nnc(SCC(=O)Nc2ccc(OC)cc2)n1C,-3,-6,x,-1,2,-6,x,x,x,x,x
CN(Cc1ccccc1)C(=O)COC(=O)CCNC(=O)c1ccccc1Cl,10,-10,x,3,-2,6,x,x,x,x,x
O=C(O)C1CC=CCC1C(=O)N1CCN(c2nc(-c3ccccc3)c3ccccc3n2)CC1 (configuration not stated),43,-356,7,-10,14,37*,17,2,18*,-6,14*
CCOC(=O)Cc1csc(SCn2nnc3ccccc3c2=O)n1,-7,13,0,-5,-4,-7,x,x,x,x,x
COC(=O)c1sccc1NS(=O)(=O)c1ccc(OC)cc1,-35,-1,0,-12,4,31*,-5,-8,-8,-9,5
SMILES,NPY1 pot ag,m-calpain inh,NPY-Y2 antag,Tb hexokinase,NPY Y1 blocker,NPY-Y2 PAM-ag,NPY-Y2 confirm,NPY-Y1 potentiator,NPY-Y1 ag 2,CNGC inh,NPY-Y2 ag 2
O=S(=O)(c1cccc(NC(=S)N2CCN(c3cccc(Cl)c3)CC2)c1)C(F)F,7,18,-3,3,-4,30*,10,-1,7,13,17*
CCOC(=O)c1nc(Nc2ccc(Nc3ccccc3)cc2)c2ccccc2n1,13,-42,x,-16,-8,33*,35*,37,10,19,33*
COC(=O)COc1ccc(S(=O)(=O)N2CCN(c3ccccc3)CC2)cc1,28,-21,x,2,-9,30*,15,16,-4,-4,-1
CCCCNS(=O)(=O)c1ccc(NC(=O)C(Sc2ccccc2)c2ccccc2)cc1 (configuration not stated),17,30,-4,7,-2,29*,19,29,20*,25*,25*
NC(=O)c1c(NC(=O)CSc2nnc(-c3ccco3)n2-c2ccccc2)sc2c1CCC2,32,-282,2,-3,-2,16,x,x,x,x,x
Nc1nc(N2CCCCC2)nc2ccccc12,-5,-229,1,-1,0,55*,72*,79*,44*,40*,72*
COc1cc(OC)cc(C(=O)NC(=S)Nc2ccc(NC(=O)c3ccco3)cc2)c1,-18,3,2,-22,0,-12,x,x,x,x,x
CCn1c(SCC(=O)N2c3ccccc3Sc3ccc(Cl)cc32)nc2c1c(=O)n(C)c(=O)n2C,2,x,-2,-1,3,5,x,x,x,x,x
N#C/C(=N\Nc1ccc(Cl)cc1)C(=O)c1ccsc1,36,19,x,-7,x,59*,13,-10,-5,-1,6
Cc1c(O)c(CN2CCCC2)cc2c3c(c(=O)oc12)CCC3,-6,i,1,16,-1,4,x,x,x,x,x
Cn1c(=O)c2c(nc(CN3CCN(c4ccccc4)CC3)n2CCc2ccccc2)n(C)c1=O,-21,x,0,-3,5,-15,x,x,x,x,x
Cc1cc(CN(C)C(=O)c2cc(COc3ccc4ncccc4c3)on2)on1,-8,-16,x,-3,-3,38*,-6,-44,-28,-12,-11
Nc1cc(Cl)ccc1Oc1ccccc1,-4,-6,0,40,4,-11,x,x,x,x,x
CC(C)CNC(=O)Cn1c(=O)c2c(ncn2CC(C)C)n(Cc2ccccc2)c1=O,-7,10,x,-2,2,-4,x,x,x,x,x

# Source: PubChem (several laboratories)
